Experimental data: ChEMBL document CHEMBL1130393, “Antitumor agents. 178. Synthesis and biological evaluation of substituted 2-aryl-1,8-naphthyridin-4(1H)-ones as antitumor agents that inhibit tubulin polymerization” (J Med Chem, 1997)

Assays:
[1] = test system: U-251; assay: In vitro antitumor activity against U-251 tumor cell lines; type: functional; details: Homo sapiens
[2] = test system: NCI-H460; assay: In vitro antitumor activity against NCI-H460 tumor cell lines; type: functional; details: Homo sapiens
[3] = test system: CAKI-1; assay: In vitro antitumor activity against CAKI-1 tumor cell lines; type: functional; details: Homo sapiens
[4] = test system: SK-MEL-5; assay: In vitro antitumor activity against SK-MEL-5 tumor cell lines; type: functional; details: Homo sapiens
[5] = test system: SF-295; assay: In vitro antitumor activity against SF-295 tumor cell lines; type: functional; details: Homo sapiens
[6] = test system: Tumor Cell line; assay: In vitro antitumor activity against NCI 's human tumor cell lines; type: functional; details: read-out: Average log GI50 (converted)
How it was run: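 NCI in vitro screen of 60 human tumor cell lines. […] The value is calculated from all cell lines tested.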

[7] = test system: MDA-MB-435; assay: In vitro antitumor activity against MDA-MB-435 NCI 's human tumor cell lines; type: functional
[8] = test system: PC-3; assay: In vitro antitumor activity against PC-3 tumor cell lines; type: functional; details: Homo sapiens
[9] = test system: HL-60; assay: In vitro antitumor activity against HL-60(TB) tumor cell lines; type: functional; details: Homo sapiens
[10] = test system: HCT-116; assay: In vitro antitumor activity against HCT116 tumor cell lines; type: functional; details: Homo sapiens
[11] = test system: MDA-N; assay: In vitro antitumor activity against MDA-N tumor cell lines; type: functional; details: Homo sapiens
[12] = test system: OVCAR-3; assay: In vitro antitumor activity against OVCAR-3 tumor cell lines; type: functional; details: Homo sapiens
[13] = molecular target: Tubulin (Bos taurus, UniProt Q6B856+Q862L2+Q862F3); assay: Inhibition of tubulin polymerization; type: functional
[14] = test system: Panel colon (Carcinoma cell lines); assay: log molar concentration required to cause total growth inhibition of colon tumor cell lines; type: functional; details: Homo sapiens, read-out: Log TGI (converted)
How it was run: (§1)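 TGI from the NCI 60 human tumor cell line in vitro screen: log of the molar drug concentration causing total growth inhibition, reported for the named cell panel.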

[15] = test system: Panel renal (Carcinoma cell lines); assay: log molar concentration required to cause total growth inhibition of renal tumor cell lines; type: functional; details: Homo sapiens, read-out: Log TGI (converted); how it was run: as §1
[16] = test system: Panel breast (Carcinoma cell lines); assay: log molar concentration required to cause total growth inhibition of breast tumor cell lines; type: functional; details: Homo sapiens, read-out: Log TGI (converted); how it was run: as §1
[17] = test system: Panel ovarian (Carcinoma cell lines); assay: log molar concentration required to cause total growth inhibition of ovarian tumor cell lines; type: functional; details: Homo sapiens, read-out: Log TGI (converted); how it was run: as §1
[18] = molecular target: Tubulin (Bos taurus) (UniProt Q6B856+Q862L2+Q862F3); assay: Inhibition of radiolabeled colchicine binding to tubulin; type: protein assay; parameters: concentration or dose not given beside the values; details: concentration not given here
How it was run: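 Measured by DEAE-cellulose filter binding. The 0.1 mL mixture held bovine brain tubulin 1.0 µM, 1.0 M monosodium glutamate (pH 6.6), 1 mM MgCl2, 0.1 mM GTP, 5.0 µM [3H]colchicine, 5% DMSO and inhibitor at 5.0 µM. It was incubated 20 min at 37 °C, filtered through two DEAE-cellulose papers, washed with water and counted by liquid scintillation.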

[19] = test system: NSCLC; assay: log molar concentration required to cause total growth inhibition of non-small cell lung tumor cell lines; type: functional; details: Homo sapiens, read-out: Log TGI (converted); how it was run: as §1
[20] = test system: Panel prostate (Carcinoma cell lines); assay: log molar concentration required to cause total growth inhibition of prostate tumor cell lines; type: functional; details: Homo sapiens, read-out: Log TGI (converted); how it was run: as §1
[21] = test system: Panel CNS (Carcinoma cell lines); assay: log molar concentration required to cause total growth inhibition of CNS cancer cell lines; type: functional; details: Homo sapiens, read-out: Log TGI (converted); how it was run: as §1
[22] = test system: Leukemic tumor cell line; assay: log molar concentration required to cause total growth inhibition of leukemic tumor cell lines; type: functional; details: Homo sapiens, read-out: Log TGI (converted); how it was run: as §1
[23] = test system: Melanoma tumor cell line; assay: log molar concentration required to cause total growth inhibition of melanomic tumor cell lines; type: functional; details: Homo sapiens, read-out: Log TGI (converted); how it was run: as §1
[24] = test system: Tumor Cell line; assay: log molar concentration required to cause total growth inhibition of NCI 's human tumor cell lines; type: functional; details: read-out: Log TGI (converted)
How it was run: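 NCI 60 human tumor cell line in vitro screen. TGI is the log molar concentration giving total growth inhibition, calculated from all cell lines tested.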

Row | Structure (SMILES) | GI50 [1] [nM] | GI50 [2] [nM] | GI50 [3] [nM] | GI50 [4] [nM] | GI50 [5] [nM] | GI50 [6] [nM] | GI50 [7] [nM] | GI50 [8] [nM] | GI50 [9] [nM] | GI50 [10] [nM] | GI50 [11] [nM] | GI50 [12] [nM] | IC50 [13] [µM] | inhibition [18] [%] | other results
1 | Cc1cccc(-c2cc(O)c3c(C)ccnc3n2)c1 | 53.7 | 36.3 | 53.7 | 33.9 | 30.2 | 57.5 | < 10 | 33.1 | 18.2 | 46.8 | 11 | 22.4 | 1.8 |  | 
2 | Cc1cc(C)c2c(O)cc(-c3cccc(Cl)c3)nc2n1 | 295 | 224 | 204 | 117 | 47.9 | 347 | 13.2 | 27.5 | 74.1 | 170 | 19.1 | 170 | 0.77 | 22 | TGI [14]: 28.8 µM; TGI [15]: 58.9 µM; TGI [16]: 1230 nM; TGI [17]: 30.2 µM; TGI [19]: > 100 µM; TGI [20]: 3090 nM; TGI [21]: 5.01 µM; TGI [22]: 81.3 µM; TGI [23]: 72.4 µM; TGI [24]: 26.3 µM
3 | Oc1cc(-c2cccc3ccccc23)nc2ncccc12 | 10.2 | 38.9 | 15.1 | < 10 | < 10 | 35.5 | < 10 | 17.8 | < 10 | < 10 | < 10 | < 10 | 1.1 |  | 
4 | Cc1ccc2c(O)cc(-c3ccc4ccccc4c3)nc2n1 | 4570 | 3800 | 5370 | 3310 | 3800 | 4570 | 1580 | 2630 | 1780 | 3980 | 1950 | 3630 | 5.1 |  | 
5 | Cc1cccc(-c2cc(O)c3cc(C)cnc3n2)c1 | 170 | 389 | 437 | 288 | 417 | 646 | < 10 | 309 | 174 | 407 | < 10 | 251 | 1.5 |  | 
6 | Cc1ccnc2nc(-c3cccc4ccccc34)cc(O)c12 | < 10 | < 10 | 12 | < 10 | 10.7 | 35.5 | < 10 | 19.9 | < 10 | < 10 | < 10 | < 10 | 0.93 | 37 | 
7 | Cc1ccc2c(=O)cc(-c3cccc(F)c3)[nH]c2n1 | 38 | 33.1 | 45.7 | 22.4 | 28.8 | 42.7 | 12.3 | 34.7 | 22.4 | 28.2 | 14.4 | 19.5 | 0.53 | 41 | TGI [14]: 0.55 µM; TGI [15]: 64.6 µM; TGI [16]: 575 nM; TGI [17]: 10.2 µM; TGI [19]: 5.75 µM; TGI [20]: 1580 nM; TGI [21]: 2.24 µM; TGI [22]: 2.75 µM; TGI [23]: 24 µM; TGI [24]: 4.68 µM
8 | Oc1cc(-c2ccc3ccccc3c2)nc2ncccc12 | 4370 | 3800 | 5620 | 3470 | 9120 | 8130 | 1780 | 10500 | 1820 | 3800 | 1660 | 8320 | 14 |  | 
9 | Cc1cnc2nc(-c3cccc4ccccc34)cc(O)c2c1 | < 10 | < 10 | < 10 | < 10 | < 10 | 19.1 | < 10 | < 10 | < 10 | < 10 | < 10 | < 10 | 0.55 | 46 | 
